Data: ChEMBL document CHEMBL3992547, “Antimicrobial activity of rhodanine-3-acetic acid derivatives” (Bioorg Med Chem, 2017)
Values after ≈ are worked out from the molar mass of the structure shown. Active and inactive are the calls of the source. No cut-off for these calls is given here.

Assays:
[1] = tested on: Mycobacterium tuberculosis; test: Antimycobacterial activity against Mycobacterium tuberculosis H37Rv 331/88 measured after 14 days by micromethod; type: functional; details: H37Rv 331/88, 336 h
[2] = tested on: Mycobacterium tuberculosis; test: Antimycobacterial activity against Mycobacterium tuberculosis H37Rv 331/88 measured after 21 days by micromethod; type: functional; details: H37Rv 331/88, 504 h
Mycobacterium avium [3] = test: Antimycobacterial activity against Mycobacterium avium 330/88 measured after 14 days by micromethod; type: functional; details: 330/88, 336 h
Mycobacterium avium [4] = test: Antimycobacterial activity against Mycobacterium avium 330/88 measured after 21 days by micromethod; type: functional; details: 330/88, 504 h
Mycobacterium kansasii [5] = test: Antimycobacterial activity against Mycobacterium kansasii isolate 235/80 after 7 days by micromethod; type: functional; details: isolate 235/80, 168 h
Mycobacterium kansasii [6] = test: Antimycobacterial activity against Mycobacterium kansasii isolate 235/80 after 14 days by micromethod; type: functional; details: isolate 235/80, 336 h
Mycobacterium kansasii [7] = test: Antimycobacterial activity against Mycobacterium kansasii isolate 235/80 after 21 days by micromethod; type: functional; details: isolate 235/80, 504 h
Mycobacterium kansasii [8] = test: Antimycobacterial activity against Mycobacterium kansasii isolate 6509/96 after 7 days by micromethod; type: functional; details: isolate 6509/96, 168 h
Mycobacterium kansasii [9] = test: Antimycobacterial activity against Mycobacterium kansasii isolate 6509/96 after 14 days by micromethod; type: functional; details: isolate 6509/96, 336 h
Mycobacterium kansasii [10] = test: Antimycobacterial activity against Mycobacterium kansasii isolate 6509/96 after 21 days by micromethod; type: functional; details: isolate 6509/96, 504 h
[11] = Solubility of the compound in Sula's semisynthetic medium up to 1 mM; type: physicochemical
Klebsiella pneumoniae [12] = test: Antibacterial activity against Klebsiella pneumoniae D 11750/08 up to 500 uM incubated for 24 to 48 hrs under dark condition by microdilution broth assay; type: functional
Method in brief: (§1)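 Broth microdilution per M07-A07, modified, in Mueller-Hinton broth adjusted to pH 7.4 (±0.2). Inoculum is prepared in sterile water to McFarland 0.5 (1.5 × 10⁸ CFU/mL). Plates are incubated in the dark at 35 °C in humid air. MIC is read after 24 and 48 h as at least 95% growth reduction versus control (IC₉₅).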

Klebsiella pneumoniae [13] = test: Antibacterial activity against ESBL positive Klebsiella pneumoniae J 14368/08 up to 500 uM incubated for 24 to 48 hrs under dark condition by microdilution broth assay; type: functional; method in brief: as §1
Pseudomonas aeruginosa = test: Antibacterial activity against Pseudomonas aeruginosa CCM 1961 up to 500 uM incubated for 24 to 48 hrs under dark condition by microdilution broth assay; type: functional; method in brief: as §1
Pichia kudriavzevii = test: Antifungal activity against Candida krusei E28 after 24 to 48 hrs hrs by microdilution broth assay; type: functional
Method in brief: (§2)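 Broth microdilution per CLSI M27-A3 and M38-A2 in RPMI 1640 with glutamine, buffered to pH 7.0 with MOPS. Compounds are diluted in DMSO. Final inoculum is 5 × 10³ CFU/mL for yeasts and 0.5–5 × 10⁴ CFU/mL for moulds. Plates are incubated in the dark at 35 °C in humid air and read visually and/or at 540 nm after 24 and 48 h. MIC is ≥80% growth reduction (IC₈₀) for yeasts and ≥50% (IC₅₀) for filamentous fungi.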

Lichtheimia corymbifera = test: Antifungal activity against Absidia corymbifera 272 after 24 to 48 hrs hrs by microdilution broth assay; type: functional; method in brief: as §2

Structure (SMILES)	MIC [1] [µM]	MIC [2] [µM]	MIC (Mycobacterium avium [3]) [µM]	MIC (Mycobacterium avium [4]) [µM]	MIC (Mycobacterium kansasii [5]) [µM]	MIC (Mycobacterium kansasii [6]) [µM]	MIC (Mycobacterium kansasii [7]) [µM]	MIC (Mycobacterium kansasii [8]) [µM]	MIC (Mycobacterium kansasii [9]) [µM]	MIC (Mycobacterium kansasii [10]) [µM]	solubility [11]	Activity (Klebsiella pneumoniae [12])	Activity (Klebsiella pneumoniae [13])	Activity (Pseudomonas aeruginosa)	Activity (Pichia kudriavzevii)	Activity (Lichtheimia corymbifera)
NNC(=O)c1ccncc1 [ISONIAZID]	0.5 (≈ 0.0686 µg/mL)	1 (≈ 0.137 µg/mL)	> 250	> 250	> 250	> 250	> 250	4 (≈ 0.549 µg/mL)	8 (≈ 1.1 µg/mL)	16 (≈ 2.19 µg/mL)	–	–	–	–	–	–
O=C(CN1C(=O)CSC1=S)Nc1ccc(C(F)(F)F)cc1	500 (≈ 167 µg/mL)	1000 (≈ 334 µg/mL)	> 1000	> 1000	1000 (≈ 334 µg/mL)	1000 (≈ 334 µg/mL)	1000 (≈ 334 µg/mL)	1000 (≈ 334 µg/mL)	1000 (≈ 334 µg/mL)	1000 (≈ 334 µg/mL)	Soluble	inactive	inactive	inactive	inactive	inactive
Cc1ccc(NC(=O)CN2C(=O)CSC2=S)cc1	500 (≈ 140 µg/mL)	500 (≈ 140 µg/mL)	1000 (≈ 280 µg/mL)	> 1000	250 (≈ 70.1 µg/mL)	500 (≈ 140 µg/mL)	500 (≈ 140 µg/mL)	500 (≈ 140 µg/mL)	500 (≈ 140 µg/mL)	500 (≈ 140 µg/mL)	Soluble	inactive	inactive	inactive	inactive	inactive
O=C(O)CN1C(=O)CSC1=S [RHODANINE-3-ACETIC ACID]	1000 (≈ 191 µg/mL)	1000 (≈ 191 µg/mL)	1000 (≈ 191 µg/mL)	1000 (≈ 191 µg/mL)	1000 (≈ 191 µg/mL)	1000 (≈ 191 µg/mL)	1000 (≈ 191 µg/mL)	1000 (≈ 191 µg/mL)	1000 (≈ 191 µg/mL)	1000 (≈ 191 µg/mL)	–	–	–	–	–	–
Cc1ccc(OC(=O)CN2C(=O)CSC2=S)cc1	1000 (≈ 281 µg/mL)	1000 (≈ 281 µg/mL)	1000 (≈ 281 µg/mL)	1000 (≈ 281 µg/mL)	1000 (≈ 281 µg/mL)	1000 (≈ 281 µg/mL)	1000 (≈ 281 µg/mL)	1000 (≈ 281 µg/mL)	1000 (≈ 281 µg/mL)	1000 (≈ 281 µg/mL)	Soluble	inactive	inactive	inactive	inactive	inactive
O=C(CN1C(=O)/C(=C/c2ccccc2O)SC1=S)Nc1ccc(Cl)cc1	8 (≈ 3.24 µg/mL)	16 (≈ 6.48 µg/mL)	62.5 (≈ 25.3 µg/mL)	125 (≈ 50.6 µg/mL)	32 (≈ 13 µg/mL)	62.5 (≈ 25.3 µg/mL)	125 (≈ 50.6 µg/mL)	62.5 (≈ 25.3 µg/mL)	125 (≈ 50.6 µg/mL)	125 (≈ 50.6 µg/mL)	Soluble	inactive	inactive	inactive	inactive	inactive
COc1ccc(NC(=O)CN2C(=O)CSC2=S)cc1	500 (≈ 148 µg/mL)	1000 (≈ 296 µg/mL)	1000 (≈ 296 µg/mL)	> 1000	500 (≈ 148 µg/mL)	500 (≈ 148 µg/mL)	1000 (≈ 296 µg/mL)	500 (≈ 148 µg/mL)	500 (≈ 148 µg/mL)	1000 (≈ 296 µg/mL)	Soluble	inactive	inactive	inactive	inactive	inactive
